Reference: ChEMBL document CHEMBL2375283, “Design and synthesis of 1-aryl-5-anilinoindazoles as c-Jun N-terminal kinase inhibitors” (Bioorg Med Chem Lett, 2013)

Legend:
Homo sapiens = organism: Homo sapiens; test: Selectivity ratio of IC50 for JNK1 (unknown origin) to IC50 for JNK3 (unknown origin)
[1] = target: Mitogen-activated protein kinase 10 (Homo sapiens, UniProt P53779); test: Inhibition of JNK3 (unknown origin)-mediated ATF2 Thr71 phosphorylation by HTRF assay
Summary of the method: (§1)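 The kinase reaction used biotinylated ATF2 substrate with ATP. The phospho-Thr71-ATF2 product was detected by HTRF with a Europium-cryptate labeled anti-phospho-Thr71-ATF2 antibody. IC50 values are averages of two or more experiments.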

[2] = Oral bioavailability in Sprague-Dawley rat at 2 mg/kg; type: ADME, organism-based; settings: in vivo
Summary of the method: (§2)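 Rats received compound intravenously at 1 mg/kg or by oral gavage at 2 mg/kg. Blood was sampled at 5, 15 and 30 min and at 1, 2, 4, 6 and 8 h into EDTA tubes, and plasma was obtained by centrifugation. Plasma proteins were precipitated with acetonitrile, and drug levels were quantified by LC–MS/MS.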

[3] = Plasma concentration in C57BL6 mouse at 10 mg/kg, ip after 2 hrs; type: ADME, organism-based; design: dose 10 mg/kg, route intraperitoneal
Summary of the method: (§3)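 C57Bl6 mice (n = 3) were given 10 mg/kg intraperitoneally. Blood and brain were collected 2 h later, and plasma was frozen at −80 °C. Plasma (1:5 v/v) and brain (1:5 w/v) were mixed with acetonitrile, and brain was probe-sonicated. Drug levels were measured by LC–MS/MS against standards prepared in plasma or in blank brain matrix.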

[4] = Plasma clearance in Sprague-Dawley rat at 1 mg/kg, iv and 2 mg/kg, po; type: ADME, organism-based; summary of the method: as §2
[5] = Drug uptake in C57BL6 mouse brain at 10 mg/kg, ip after 2 hrs; type: ADME, organism-based; design: dose 10 mg/kg, route intraperitoneal; settings: read-out: Drug uptake; summary of the method: as §3
[6] = Half life in Sprague-Dawley rat at 1 mg/kg, iv and 2 mg/kg, po; type: ADME, organism-based; settings: in vivo; summary of the method: as §2
[7] = Half life in rat liver microsomes; type: ADME, Microsome
[8] = target: Mitogen-activated protein kinase 8 (Homo sapiens, UniProt P45983); test: Inhibition of JNK1 (unknown origin)-mediated ATF2 Thr71 phosphorylation by HTRF assay; summary of the method: as §1
Mitogen-activated protein kinase 8, sequence (P45983 whole entry): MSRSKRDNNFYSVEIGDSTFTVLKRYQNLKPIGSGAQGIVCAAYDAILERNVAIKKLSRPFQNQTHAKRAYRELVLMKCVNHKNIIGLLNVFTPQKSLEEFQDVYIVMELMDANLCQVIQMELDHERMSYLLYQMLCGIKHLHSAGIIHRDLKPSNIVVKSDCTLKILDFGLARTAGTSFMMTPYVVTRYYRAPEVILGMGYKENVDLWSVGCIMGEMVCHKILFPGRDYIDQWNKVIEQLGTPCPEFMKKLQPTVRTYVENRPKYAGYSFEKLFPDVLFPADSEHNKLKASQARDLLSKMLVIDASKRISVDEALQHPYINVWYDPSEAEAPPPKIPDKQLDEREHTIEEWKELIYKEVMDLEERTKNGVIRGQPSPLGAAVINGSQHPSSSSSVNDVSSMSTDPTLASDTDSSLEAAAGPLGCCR

[9] = Half life in human liver microsomes; type: ADME, Microsome
[10] = AUC in Sprague-Dawley rat at 1 mg/kg, iv and 2 mg/kg, po; type: ADME, organism-based; settings: plasma; summary of the method: as §2
[11] = target: Mitogen-activated protein kinase 10 (Rattus norvegicus, UniProt P49187); test: Inhibition of JNK3-mediated c-Jun phosphorylation in rat INS-1 cells after 3 hrs by ELISA; type: cell-based, INS1
Mitogen-activated protein kinase 10 (Rattus norvegicus, UniProt P49187), sequence (P49187 whole entry): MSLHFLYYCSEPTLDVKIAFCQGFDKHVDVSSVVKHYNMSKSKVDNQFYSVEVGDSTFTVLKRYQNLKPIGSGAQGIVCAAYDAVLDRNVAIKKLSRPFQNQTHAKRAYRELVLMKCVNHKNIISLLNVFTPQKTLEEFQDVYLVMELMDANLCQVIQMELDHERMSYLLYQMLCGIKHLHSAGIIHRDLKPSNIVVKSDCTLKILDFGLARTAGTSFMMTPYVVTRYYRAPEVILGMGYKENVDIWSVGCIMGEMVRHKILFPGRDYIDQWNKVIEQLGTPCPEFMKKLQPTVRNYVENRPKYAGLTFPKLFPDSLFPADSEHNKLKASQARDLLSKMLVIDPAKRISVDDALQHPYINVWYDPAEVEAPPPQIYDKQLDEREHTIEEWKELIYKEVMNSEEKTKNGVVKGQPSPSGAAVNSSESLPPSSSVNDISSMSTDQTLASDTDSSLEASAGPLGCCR

Mitogen-activated protein kinase 10 (Homo sapiens, UniProt P53779), sequence (P53779 whole entry): as the sequence (P49187 whole entry) above, with H27Q, S32Y, V33I, V34A counted along it

Compound: O=C(NCCN1CCOCC1)c1cc(-n2ncc3cc(Nc4c(Cl)cccc4Cl)ccc32)ccn1
- Ratio IC50 (Homo sapiens): 10
- IC50 [1]: 640 nM

Compound: CN1CCN(CCNC(=O)c2cncc(-n3ncc4cc(Nc5c(Cl)cccc5Cl)ccc43)c2)CC1
- Ratio IC50 (Homo sapiens): 10
- IC50 [1]: 110 nM

Compound: Cc1cccc(NC(=O)c2cccc(-n3ncc4cc(Nc5ccccc5F)ccc43)c2)c1
- bioavailability [2]: 7%
- Ratio IC50 (Homo sapiens): 5
- concentration at 2 h [3]: 350 nM
- clearance [4]: 79 mL/min/kg
- concentration at 2 h [5]: 30 nM
- half-life [6]: 18 min
- IC50 [1]: 120 nM
- half-life [7]: 6 min
- IC50 [8]: 470 nM
- half-life [9]: 8.9 min
- AUC [10]: 0.5 µM·h

Compound: COc1cc(NC(=O)c2cccc(-n3cc(Nc4nc5ccccc5[nH]4)cn3)c2)cc(OC)c1OC
- IC50 [1]: > 20000 nM

Compound: O=C(NCCCN1CCOCC1)c1cccc(-n2ncc3cc(Nc4ccccc4F)ccc32)c1
- Ratio IC50 (Homo sapiens): 5
- IC50 [1]: 22 nM

Compound: Cc1cc(NC(=O)c2cccc(-n3ncc4cc(Nc5ccccc5F)ccc43)c2)ccc1N1CCOCC1
- Ratio IC50 (Homo sapiens): 5
- IC50 [1]: 38 nM
- IC50 [8]: 170 nM

Compound: COc1cc(NC(=O)c2cccc(-n3ncc4cc(Nc5ccccc5)ccc43)c2)cc(OC)c1OC
- Ratio IC50 (Homo sapiens): 10
- IC50 [1]: 24 nM
- half-life [7]: 5.8 min
- IC50 [8]: 200 nM
- half-life [9]: 12.8 min

Compound: O=C(NCCO)c1cccc(-n2ncc3cc(Nc4ccccc4Cl)ccc32)c1
- Ratio IC50 (Homo sapiens): 5
- IC50 [1]: 35 nM
- IC50 [8]: 800 nM
- IC50 [11]: ≥ 20000 nM

Compound: O=C(NCCN1CCOCC1)c1cccc(-n2ncc3cc(Nc4ccccc4Cl)ncc32)c1
- Ratio IC50 (Homo sapiens): 10
- IC50 [1]: 80 nM
- IC50 [8]: 1300 nM

Compound: CN1CCN(CCNC(=O)c2cccc(-n3ncc4cc(Nc5c(Cl)cccc5Cl)ccc43)c2)CC1
- bioavailability [2]: 20%
- Ratio IC50 (Homo sapiens): 5
- concentration at 2 h [3]: 2120 nM
- clearance [4]: 34 mL/min/kg
- concentration at 2 h [5]: 810 nM
- half-life [6]: 120 min
- IC50 [1]: 50 nM
- IC50 [8]: 1200 nM
- AUC [10]: 0.38 µM·h

Compound: NC(=O)c1cccc(-n2ncc3cc(Nc4ccccc4F)ccc32)c1
- Ratio IC50 (Homo sapiens): 5
- IC50 [1]: 63 nM
- IC50 [8]: 730 nM

Compound: O=C(NCCN1CCOCC1)c1cccc(-n2ncc3cc(Nc4c(Cl)cccc4Cl)ccc32)c1
- Ratio IC50 (Homo sapiens): 5
- IC50 [1]: 77 nM
- IC50 [8]: 1380 nM

Compound: COc1ccccc1Nc1ccc2c(cnn2-c2cccc(C(=O)NCCCN3CCOCC3)c2)c1
- Ratio IC50 (Homo sapiens): 5
- IC50 [1]: 43 nM

Compound: O=C(NCCN1CCOCC1)c1ccnc(-n2ncc3cc(Nc4ccccc4Cl)ccc32)c1
- bioavailability [2]: 5%
- Ratio IC50 (Homo sapiens): 10
- concentration at 2 h [3]: 530 nM
- clearance [4]: 54 mL/min/kg
- concentration at 2 h [5]: 1400 nM
- half-life [6]: 30 min
- IC50 [1]: 120 nM
- IC50 [8]: 2300 nM
- IC50 [11]: 5300 nM
- AUC [10]: 0.01 µM·h

Compound: Cc1cccc(CC(=O)Nc2cnn(-c3cccc(C(=O)NC4CCOC(C)(C)C4)c3)c2)c1 (stereo not given)
- Ratio IC50 (Homo sapiens): > 25
- IC50 [1]: 1100 nM
- IC50 [8]: ≥ 20000 nM

Compound: COc1cc(NC(=O)c2cccc(-n3ncc4cc(Nc5ccccc5C)ccc43)c2)cc(OC)c1OC
- Ratio IC50 (Homo sapiens): 5
- IC50 [1]: 59 nM

Compound: O=C(NCCN1CCOCC1)c1cccc(-n2ncc3cc(Nc4ccccc4)cnc32)c1
- Ratio IC50 (Homo sapiens): 10
- IC50 [1]: 170 nM
- IC50 [8]: 1200 nM

Compound: CCOc1ccc(NC(=O)c2cccc(-n3ncc4cc(Nc5ccccc5F)ccc43)c2)cc1OC
- Ratio IC50 (Homo sapiens): 5
- IC50 [1]: 46 nM
- IC50 [8]: 430 nM

Compound: O=C(NCCN1CCOCC1)c1cccc(-n2ncc3cc(Nc4ccccn4)ccc32)c1
- Ratio IC50 (Homo sapiens): 5
- IC50 [1]: 1400 nM
- IC50 [8]: 7100 nM

Compound: O=C(NCCN1CCOCC1)c1cccc(-n2ncc3cc(Nc4ccccc4Cl)ccc32)c1
- Ratio IC50 (Homo sapiens): 5
- concentration at 2 h [3]: 560 nM
- concentration at 2 h [5]: 550 nM
- IC50 [1]: 54 nM
- IC50 [8]: 750 nM
- IC50 [11]: 4100 nM

Compound: Cc1cccc(NC(=O)c2cccc(-n3ncc4cc(Nc5ccccc5C)ccc43)c2)c1
- Ratio IC50 (Homo sapiens): 5
- IC50 [1]: 250 nM

Compound: COc1cc(NC(=O)c2cccc(-n3ncc4cc(Nc5ccccc5F)ccc43)c2)cc(OC)c1OC
- bioavailability [2]: 5%
- Ratio IC50 (Homo sapiens): 5
- concentration at 2 h [3]: 790 nM
- clearance [4]: 57 mL/min/kg
- concentration at 2 h [5]: 50 nM
- half-life [6]: 90 min
- IC50 [1]: 9 nM
- IC50 [8]: 73 nM
- AUC [10]: 0.05 µM·h

Compound: O=C(NCCN1CCOCC1)c1cccc(-n2ncc3cc(Nc4ccccc4Cl)ccc32)n1
- Ratio IC50 (Homo sapiens): 10
- IC50 [1]: 640 nM
- IC50 [8]: 7010 nM

Compound: COc1cc(NC(=O)c2cccc(-n3ncc4cc(Nc5ccccc5Cl)ccc43)c2)cc(OC)c1OC
- Ratio IC50 (Homo sapiens): 5
- IC50 [1]: 12 nM
- IC50 [8]: 93 nM

Compound: O=C(NCCCN1CCOCC1)c1ccc(-n2ncc3cc(Nc4ccccc4Cl)ccc32)cc1
- concentration at 2 h [3]: 240 nM
- concentration at 2 h [5]: 690 nM
- IC50 [1]: 33 nM
- IC50 [8]: 920 nM
- IC50 [11]: ≥ 20000 nM

Compound: Cc1cc(NC(=O)c2cccc(-n3ncc4cc(Nc5ccccc5Cl)ccc43)c2)ccc1N1CCOCC1
- Ratio IC50 (Homo sapiens): 5
- IC50 [1]: 32 nM
- IC50 [8]: 160 nM

Compound: O=C(NCCCN1CCOCC1)c1cccc(-n2ncc3cc(Nc4ccccc4Cl)ccc32)c1
- bioavailability [2]: 6%
- Ratio IC50 (Homo sapiens): 5
- concentration at 2 h [3]: 280 nM
- clearance [4]: 123 mL/min/kg
- concentration at 2 h [5]: 570 nM
- half-life [6]: 30 min
- IC50 [1]: 15 nM
- half-life [7]: 5.6 min
- IC50 [8]: 410 nM
- half-life [9]: 8.6 min
- AUC [10]: 0.01 µM·h

Compound: Cc1cccc(Nc2ccc3c(cnn3-c3cccc(C(=O)NCCN4CCN(C5CCC5)CC4)c3)c2)c1Cl
- bioavailability [2]: 27%
- Ratio IC50 (Homo sapiens): 5
- concentration at 2 h [3]: 1200 nM
- clearance [4]: 25 mL/min/kg
- concentration at 2 h [5]: 3900 nM
- half-life [6]: 198 min
- IC50 [1]: 40 nM
- IC50 [8]: 970 nM
- AUC [10]: 0.72 µM·h
